According to publication PMC7644900 (Heliyon, 2020):

Tests used:
S.aureus (ATCC 29213) = assay: Antibacterial broth-dilution MIC; assay type: cell-based, Staphylococcus aureus
Method in brief: (§1)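 Broth-dilution in 96-well plates against S. aureus ATCC 29213, B. cereus ATCC 10876, E. coli ATCC 22922, K. pneumoniae ATCC 13883 and P. aeruginosa. Test compound concentrations spanned 10–100 mM. CTAB served as positive control and DMSO as negative control. Activity was reported as minimum inhibitory concentration.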

B.cereus (ATCC 10876) = assay: Antibacterial broth-dilution MIC; assay type: cell-based, Bacillus cereus
Method in brief: as §1

E. coli (ATCC 22922) = assay: Antibacterial broth-dilution MIC; assay type: cell-based, Escherichia coli
Method in brief: as §1

[1] = tested on: K. pneumonia (ATCC 13883); assay: Antibacterial broth-dilution MIC; assay type: cell-based, Klebsiella pneumonia
Method in brief: as §1

[2] = tested on: P. aeruginosa (ATCC 27853); assay: Antibacterial broth-dilution MIC; assay type: cell-based, Pseudomonas aeruginosa
Method in brief: as §1

[3] = target: T1, bovine serum albumin (BSA) (Bos taurus, UniProt P02769); assay: BSA steady state/intrinsic fluorescence quenching study; assay type: binding; details: 298 K; for bimolecular quenching constant Kq x 10^12: pH 7.4, τ0 10^−8 s; for Stern-Volmer constant Ksv x 10^4 / binding constant Ka: phosphate buffer pH 7.4
T1 sequence (P02769 25-607): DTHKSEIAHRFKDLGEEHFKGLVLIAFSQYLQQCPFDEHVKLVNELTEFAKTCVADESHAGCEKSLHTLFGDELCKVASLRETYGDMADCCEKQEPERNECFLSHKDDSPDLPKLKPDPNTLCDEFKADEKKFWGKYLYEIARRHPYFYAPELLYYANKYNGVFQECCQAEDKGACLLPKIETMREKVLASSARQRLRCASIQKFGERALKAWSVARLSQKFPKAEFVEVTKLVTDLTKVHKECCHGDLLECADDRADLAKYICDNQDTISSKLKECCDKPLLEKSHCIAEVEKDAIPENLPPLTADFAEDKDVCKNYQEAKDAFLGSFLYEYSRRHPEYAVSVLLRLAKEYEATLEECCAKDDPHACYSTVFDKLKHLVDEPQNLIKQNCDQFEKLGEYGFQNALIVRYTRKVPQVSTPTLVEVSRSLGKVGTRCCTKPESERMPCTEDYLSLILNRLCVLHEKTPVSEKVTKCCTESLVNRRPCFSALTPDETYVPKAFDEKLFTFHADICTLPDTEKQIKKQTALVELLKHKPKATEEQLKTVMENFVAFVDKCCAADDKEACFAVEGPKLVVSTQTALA
Method in brief: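 BSA (10 μM stock) in phosphate buffer pH 7.4 in a 1.0 cm quartz cuvette at 298 K. Intrinsic fluorescence: excitation 295 nm, scan 300–400 nm, intensity read at 336 nm. Slits were 10 nm (excitation) and 5.0 nm (emission). Titrated with test compound stock (0.001 M) and read after each addition. Ksv and Kq were obtained from Stern-Volmer plots of F0/F versus quencher concentration.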

[4] = target: T1, bovine serum albumin (BSA); assay: Thermodynamic BSA binding studies; details: for ΔH (enthalpy change) / ΔS (entropy change): van't Hoff, 298-313 K
Method in brief: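 BSA (10 μM) in phosphate buffer pH 7.4 in a 1.0 cm quartz cuvette. Excitation 295 nm, emission scanned 300–400 nm at 298, 308 and 313 K. Titrated with 15 μL of test compound. Binding constants were taken at each temperature, with ΔG = −RT lnKa. ΔH and ΔS were calculated from the Ka values across the three temperatures.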

[5] = target: T1, bovine serum albumin (BSA); assay: Competitive BSA binding experiments using site markers warfarin and ibuprofen; details: 298 K
HaCaT cells = assay: In-vitro cytotoxicity MTT assay; assay type: cell-based, human
Method in brief: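 HaCaT cells in DMEM with FBS, glutamine and penicillin/streptomycin were seeded one day earlier and incubated 24 h. Exposed to test compound (20–1.25 mg/mL), 4% ethyl acetate blank or 20% DMSO control for 24 h at 37 °C, 5% CO2. Morphology was checked by microscopy. After PBS wash, MTT (1 mg/mL) was added for 2 h, dissolved in isopropanol and absorbance read. Mean of 3 wells, ≥3 independent experiments.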

[6] = Critical micelle concentration by pyrene fluorescence probe; assay type: physicochemical; details: 25 °C, pyrene as probe
Method in brief: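 Pyrene probe (0.1 mM methanol stock) was dried in vials, then test compound solutions were added to give 1.6 μM final pyrene. Mixed on an orbital shaker for 24 h and measured at 298 K. Excitation 334 nm, emission 350–450 nm, slits 5.0/2.5 nm. CMC was taken from the plot of I1 (373 nm)/I3 (384 nm) versus concentration.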

[7] = in the presence of Ibuprofen (site II marker)
[8] = in the presence of Warfarin (site I marker)

| Compound | bimolecular quenching constant Kq x 10^12 [3] | Stern-Volmer constant Ksv x 10^4 [3] | binding constant Ka [3] | Ka ([4]; 298 K) | ln Ka ([4]; 298 K) | ΔG (free energy) ([4]; 298 K) | Ka ([4]; 308 K) | ln Ka ([4]; 308 K) | ΔG (free energy) ([4]; 308 K) | Ka ([4]; 313 K) | ln Ka ([4]; 313 K) | ΔG (free energy) ([4]; 313 K) | ΔH (enthalpy change) [4] | ΔS (entropy change) [4] | Ka ([5]; Blank (no site marker)) | Ka [5, 7] | Ka [5, 8] | MIC (S.aureus (ATCC 29213); Gram-positive) | MIC (B.cereus (ATCC 10876); Gram-positive) | MIC (E. coli (ATCC 22922); Gram-negative) | also measured |
| --- | --- | --- | --- | --- | --- | --- | --- | --- | --- | --- | --- | --- | --- | --- | --- | --- | --- | --- | --- | --- | --- |
| CCCCCCCCCCCCCCCC[N+](C)(C)C [+ve control, Cetyltrimethylammonium bromide, reference compound] | – | – | – | – | – | – | – | – | – | – | – | – | – | – | – | – | – | – | – | – | MIC (S.aureus (ATCC 29213); Staphylococcus aureus, ATCC29213): 15.2 µM; MIC (B.cereus (ATCC 10876); Bacillus cereus, ATCC10876): 12.3 µM; MIC (E. coli (ATCC 22922); Escherichia coli, ATCC22922): 686 µM; MIC ([1]; Klebsiella pneumoniae, ATCC13883): 10.7 µM; MIC ([2]; Pseudomonas aeruginosa, ATCC27853): 171 µM |
| Didecanoyl 2,2′-disulfanediyldibenzamide [Compound 2] | 2.26 x 10^12 M^−1s^−1 | 2.26 x 10^4 M^−1 | 225000 M⁻¹ | 225000 M⁻¹ | 12.32 | -30.60 KJmol^−1 | 3580 M⁻¹ | 8.18 | -20.76 KJmol^−1 | 405 M⁻¹ | 6.00 | -15.77 KJmol^−1 | -325.26 KJmol^−1 | -988.78 Jmol^−1K^−1 | 429000 M⁻¹ | 64600 M⁻¹ | 15700 M⁻¹ | 5400 µM | 2530 µM | >25300 µM | MIC ([1]; Gram-negative): 26300 µM; MIC ([2]; Gram-negative): 25600 µM; % Cell Viability (HaCaT cells; 2.5, 24 h): 100.0%; % Cell Viability (HaCaT cells; 5, 24 h): 100.0%; % Cell Viability (HaCaT cells; 10, 24 h): 63.7%; toxicity to the cells (in words) (HaCaT cells; at a concentration of <10 mg/ml): non-toxic |
| Dioctyl 2,2′-disulfanediyldibenzamide [Compound 1] | 7.45 x 10^12 M^−1s^−1 | 7.45 x 10^4 M^−1 | 5470 M⁻¹ | 5470 M⁻¹ | 8.61 | -21.68 KJmol^−1 | 3250 M⁻¹ | 8.09 | -18.73 KJmol^−1 | 461 M⁻¹ | 6.13 | -17.26 KJmol^−1 | -109.5 KJmol^−1 | -294.7 Jmol^−1K^−1 | 5060 M⁻¹ | 2110 M⁻¹ | 4950 M⁻¹ | 12500 µM | 3120 µM | 21400 µM | CMC [6]: 0.163 mM; MIC ([1]; Gram-negative): 25300 µM; MIC ([2]; Gram-negative): >15600 µM; % Cell Viability (HaCaT cells; 2.5, 24 h): 82.9%; % Cell Viability (HaCaT cells; 5, 24 h): 62.6%; % Cell Viability (HaCaT cells; 10, 24 h): 23.0%; % Cell Viability (HaCaT cells; 20, 24 h): 18.4%; cell death by changes in cell morphology (HaCaT cells; microscopy, 10 mg/ml (Figure 5)): considerable amount of cell death |
